Measurements as given in the EternaBench riboswitch data.

System: MS2 coat protein
Assay: apparent Kd, MS2 coat protein; higher = weaker binding; RNA-MaP array; FMN 200 µM where present
How it was run: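 The apparent Kd is reported as the median of filtered per-cluster binding-curve fits. To get these curves, designs transcribed by stalled E. coli RNA polymerase on Illumina sequencing-chip clusters were titrated with SNAP-549-labelled MS2 coat protein from 0.7 or 1.5 nM, doubling to 3 µM. Titrations were run without and then with constant ligand in 100 mM Tris-HCl pH 7.5, 80 mM KCl, 4 mM MgCl2, BSA, DTT, yeast tRNA and Tween-20, and green signal was normalised to red-channel RNA signal and control-cluster median Fmax.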

[1] = designed as: OFF switch for flavin mononucleotide, no ligand
[2] = ligand present: flavin mononucleotide, designed as: OFF switch for flavin mononucleotide
[3] = designed as: ON switch for flavin mononucleotide, no ligand
[4] = ligand present: flavin mononucleotide, designed as: ON switch for flavin mononucleotide

Sequence | apparent Kd [1] | apparent Kd [2] | apparent Kd [3] | apparent Kd [4]
AAAUUGCUAGAGGAUAUCGGAUAGGAUCUAUUACGAGAAGGUUAGACAUGAGGAUCACCCAUGUUCUGUUGGGA | 42.6 nM | 123 nM |  | 
AAAUUGGUAGAGGAUAUCGCACAGGAUUUACUGCGAGAAGGCUGCACAUGAGGAUCACCCAUGUUUUGUUGCGA | 15.2 nM | 18.1 nM |  | 
AAAUUUAACGAAGGAUAUACUAACAUGAGGAUCACCCAUGUGUGUUUCGUGUUGCUGAAAUUCGGGUAGAAGGUCGUAUACAUA | 41 nM | 28.7 nM |  | 
AAAUUUAACGAAGGAUAUGCUUACAUGAGGAUCACCCAUGUGUGCCUUGUGAUGCUGAUUAGGUUGCAGAAGGUCGUAUACAUA | 135 nM | 174 nM |  | 
AACAAACAUGAGGAUCACCCAUGUCAGGAUAUGCACAAACAAACAAACAAACAAGCAAGCAGAAGGGACACAAC | 21.7 nM | 39.7 nM |  | 
AACAAUCUAUCUGAGGAUAUCAUGUCAAAGACAUGAGGAUCACCCAUGUUGCAGGAAACUGCUCAUGAGAAGGCAGAUAGAUUGA |  |  | 614 nM | 43.7 nM
AACACUUAAAAGUGAGGCGAUAGGUAGGAUAUACAUGAGGAUCACCCAUGUAUGGGCUAUCUGCGGUAGAAGGACCUCUGGCCC | 6.44 nM | 8.84 nM |  | 
AACAGACGUGCUCUGAGUCCACAUGAGGAUCACCCAUGUGAGAGAAGGACCCUCGAGAGAGUUGGGUAGGAUAUCUCCGAUGGG | 27 nM | 80.5 nM |  | 
AACAGCUCGUCAGGAUAUAUUAUCUUUUAAUGUAUUUAUGUACAUGAGGAUCACCCAUGUUGUUUGUAGAAGGGACGAGCUGAA | 11.1 nM | 13.1 nM |  | 
AACAGUACAGGAUAUACAUGAGGAUCACCCAUGUGAGAAUUAAGUGGCGUACCACUAAGUAGAAGGGUACUGGA | 51.6 nM | 151 nM |  | 
AACAGUACAGGAUAUACAUGAGGAUCACCCAUGUGAGAAUUAUGUGGCGUACCACAAAGUAGAAGGGUACUGGA | 81.7 nM | 308 nM |  | 
AACAUGAGGAUCACCCAUGUACGCUGUAAUUACUCGCGUUGGCAGGAUAUGGGUUGGCUUCCGUCCCAGAAGGGUCAAGAUAAA |  |  | 253 nM | 105 nM
AACAUGAGGAUCACCCAUGUCCCACCAGAAGGCUGGCGGUGGUAGGAAAGGCUACGACAAAUAACAGAGGAUAUGGUGAAUGCA |  |  | 88.9 nM | 20.8 nM
AACAUGGCAGAGGAUAUAGGACGCUGGCAUAAACUAGAAGGCUGCACAUGAGGAUCACCCAUGUGUUCCUAAAC | 21.7 nM | 39.4 nM |  | 
AACAUGUGAGGAUAUGAGAACAGCCGGGAGGGCUGUGUAAAUUAGAAGGCACAUGAGGAUCACCCAUGUGACCU | 18.2 nM | 27.8 nM |  | 
AACCAUGUCCGAGGAUAUCUGGAAACAUUUCCAAGAGAAGGCGGACAUGAGGAUCACCCAUGUCUCUCCUCAUCAAAUCCAAGU | 12.4 nM | 94.6 nM |  | 
AACCGACAUGAGGAUCACCCAUGUCAGGAUAUGGACUGACACCGAAAGAGUGGAGGAACCAGAAGGGACUGGGC | 32.4 nM | 69.5 nM |  | 
AACCGCGAUCGGCCUGGCACGUCGAGAAGGGUACGUGACCUGCUUUACAUGAGGAUCACCCAUGUACAGGAUAUCGAAUAGCCG | 6.2 nM | 6.68 nM |  | 
AACCGUGCGGAGGAUAUUGAUAUCCCAGUCUAUCAAGAAGGCUGCACAUGAGGAUCACCCAUGUGAUCCGUGCU | 21.2 nM | 116 nM |  | 
AACCUAGUCAUAGGAUAUACAGGCAAAGCCAAAGUAGAAGGAUGACACAUGAGGAUCACCCAUGUGGUCCUUGAACAAAAUAAC | 27 nM | 196 nM |  | 
AACCUAUUACAGAAGGCCAGCUACAUGAGGAUCACCCAUGUCGAGUCAUGGAGGAUAUGUAGUAACCUGCACGCGGGCGGAUAC |  |  | 50.7 nM | 7.18 nM

Sequence | apparent Kd [1] | apparent Kd [2] | apparent Kd [3] | apparent Kd [4]
AACGGGUGGGUAGGAUAUGGCUAUGUCUCAUUGCUAGAAGGACCAGCUACUACAUGAGGAUCACCCAUGUCGUAGUGCACCCAG |  |  | 20.5 nM | 6.04 nM
AACGGGUGGGUAGGAUAUGGCUAUGUCUCAUUGCUAGAAGGGCCAGCUGCUACAUGAGGAUCACCCAUGUCGUAGUGCACCCAG |  |  | 72.4 nM | 40.3 nM
AACUAACAUGAGGAUCACCCAUGUCAGGAUAUGCAACGAUCGAUCGAUCGAUCGAUCAGCAGAAGGGACACUAA | 20.1 nM | 36 nM |  | 
AACUAACAUGAGGAUCACCCAUGUUGCAGCGGUUGAGGAUAUGUGGGUGAAAAUAGCAUGGCAGAAGGCGAGUGUA |  |  | 120 nM | 238 nM
AACUAAGUAUUAAUGGUGUCUGACAGAAGGCAAUAGGUUGUGACCGACAUGAGGAUCACCCAUGUUGAGGAUAUGUCUAGCUAC | 44.7 nM | 308 nM |  | 
AACUACUCUGUGAGGAUAUGCGAUCGUUGAUCAAAGCAGAAGGCACAUGAGGAUCACCCAUGUUCCUACGAGGG | 29.3 nM | 73.1 nM |  | 
AACUAGCUAGGAUAUACAUGAGGAUCACCCAUGUAAAAAAAAAAAAAAAGAUCAAAAUGUAGAAGGAGCUAGUA | 106 nM | 132 nM |  | 
AACUCACAUGAGGAUCACCCAUGUGAGGAUAUGAUACUAUGUACUUCGGUACAUAGUAUCAGAAGGCAUGUGGG | 50.5 nM | 28.1 nM |  | 
AACUCGUCAGGAUAUGCAUGCAGUUGCUGCAUUUCGCCGUUGCAGAAGGGACAUGAGGAUCACCCAUGUAGGUC | 42.4 nM | 37.2 nM |  | 
AACUCGUCAGGAUAUGCGCACAGAUAAUACGCUUCACAAUUGCAGAAGGGACAUGAGGAUCACCCAUGUAAAUA | 36.3 nM | 26.8 nM |  | 
AACUGACAUGAGGAUCACCCAUGUCAGGAUAUGAUAUGUAAAAAAUAAAAAAUACUUAUCAGAAGGGACAUGGA | 22.7 nM | 41.3 nM |  | 
AACUUACAUGAGGAUCACCCAUGUGAGGAUAUAUAAAUAUAUAUGUUAUUGUAUGUUUGUAGAAGGCGCGUGAU | 52.2 nM | 51.2 nM |  | 
AAGAAACAUGAGGAUCACCCAUGUAAUAAUAUGGGAGGAUAUACAAGGACAAUAGUCAAGGUAGAAGGCCUAAGAA |  |  | 175 nM | 27.5 nM
AAGAAGUCAGGAUAUCGUGCUCGUCACUUGCGUGAUGAGUACGAGAAGGGACAUGAGGAUCACCCAUGUAAAGA | 52.4 nM | 52.5 nM |  | 
AAGAAGUCAGGAUAUGCUGCUCGUCACUUGCGUGAUGAGUAGCAGAAGGGACAUGAGGAUCACCCAUGUGGAGA | 114 nM | 241 nM |  | 
AAGAAUCAAGGAUAUGCAUGAUACGACAUGAGGAUCACCCAUGUCCUCAUGCGUAUCCUUGCAGAAGGUGAGUAUA | 13.8 nM | 17.1 nM |  | 
AAGACUAGAGGAUAUACAUGAGGAUCACCCAUGUAACUGUCAGGUGACUGACGGAAAUGUAGAAGGCUAGUCAA | 16.2 nM | 37.9 nM |  | 
AAGAGGUCAGGAUAUACGGAGAGAGGGAGUUGGUGAGGGUAACAUGAGGAUCACCCAUGUAGAAGGGACUAAGA | 22.4 nM | 24.7 nM |  | 
AAGAUGUCUUGAGGAUAUCCAAAGGAAACCGCAGGAGAAGGCAGGACAUGAGGAUCACCCAUGUUGGGUUUAAUGCGAACAUAA | 102 nM | 342 nM |  | 
AAGCACAGAGGAUAUACAUGGGUAAAAAAAAAAAAAAAAAAACAUGAGGAUCACCCAUGUAGAAGGCUGUGCAA | 81.6 nM | 67 nM |  | 
AAGCAUUGGCUUCUCAUCUACAUGAGGAUCACCCAUGUCGGGAGAAGGAGGCGUUGACAACUAGCCUAGGAUAUCCUAACGUGC | 6.74 nM | 7.26 nM |  | 
